Data published in EPA's CvTdb concentration-time database.

Experiments:
Rat [1] = assay: concentration in plasma after dosing; settings: 4 h; dosed: Gemfibrozil; 4.29 mg/kg; oral; Male; Sprague-Dawley
Rat [2] = assay: concentration in plasma after dosing; settings: 2 h; dosed: Gemfibrozil; 4.29 mg/kg; oral; Male; Sprague-Dawley
Rat [3] = assay: concentration in plasma after dosing; settings: 10 h; dosed: Gemfibrozil; 50 mg/kg; oral; Male; Sprague-Dawley
Rat [4] = assay: concentration in plasma after dosing; settings: 15 h; dosed: Gemfibrozil; 4.29 mg/kg; oral; Male; Sprague-Dawley
Rat [5] = assay: concentration in plasma after dosing; settings: 10 h; dosed: Gemfibrozil; 50 mg/kg; oral; Male; Sprague-Dawley; remark: listed apart in the source
Rat [6] = assay: concentration in plasma after dosing; settings: 0.25 h; dosed: Gemfibrozil; 100 mg/kg; oral; Male; Sprague-Dawley
Rat [7] = assay: concentration in brain after dosing; settings: 0.2 h; dosed: 2-Methyltetrahydrofuran; 40 mg/kg; iv; Male; Harlan Sprague Dawley
Rat [8] = assay: concentration in brain after dosing; settings: 1.5 h; dosed: 2-Methyltetrahydrofuran; 40 mg/kg; iv; Male; Harlan Sprague Dawley
Rat [9] = assay: concentration in plasma after dosing; settings: 2 h; dosed: 2-Methyltetrahydrofuran; 40 mg/kg; iv; Male; Harlan Sprague Dawley
Rat [10] = assay: concentration in plasma after dosing; settings: 0.75 h; dosed: 2-Methyltetrahydrofuran; 40 mg/kg; iv; Male; Harlan Sprague Dawley
human = assay: concentration in blood after dosing; settings: dosed: trichloroethylene, 100 ppm, inhalation, duration: 4 hr, person
Procedure, shortened: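 Data points giving concentration or amount against time came from published in vivo toxicokinetic studies and from two structured collections. PubMed searching, classifier screening and manual review located the studies. Most points were digitised from plot screenshots using WebPlotDigitizer, the rest were copied from tables, and all keep their reported units.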

Rat [11] = assay: concentration in liver after dosing; settings: 6 h; dosed: Perfluorooctane Sulfonate; 2 mg/kg; oral; Female; Harlan Sprague Dawley
Rat [12] = assay: concentration in brain after dosing; settings: 6 h; dosed: Perfluorooctane Sulfonate; 20 mg/kg; oral; Male; Harlan Sprague Dawley
Rat [13] = assay: concentration in liver after dosing; settings: 3360 h; dosed: Perfluorooctane Sulfonate; 2 mg/kg; oral; Female; Harlan Sprague Dawley
Rat [14] = assay: concentration in liver after dosing; settings: 864 h; dosed: Perfluorooctane Sulfonate; 2 mg/kg; oral; Female; Harlan Sprague Dawley
Rat [15] = assay: concentration in brain after dosing; settings: 864 h; dosed: Perfluorooctane Sulfonate; 20 mg/kg; oral; Male; Harlan Sprague Dawley
Rat [16] = assay: concentration in liver after dosing; settings: 864 h; dosed: Perfluorooctane Sulfonate; 20 mg/kg; oral; Male; Harlan Sprague Dawley
Rat [17] = assay: concentration in liver after dosing; settings: 3360 h; dosed: Perfluorooctane Sulfonate; 20 mg/kg; oral; Male; Harlan Sprague Dawley
Rat [18] = assay: concentration in liver after dosing; settings: 24 h; dosed: Perfluorooctane Sulfonate; 20 mg/kg; oral; Female; F344
Rat [19] = assay: concentration in plasma after dosing; settings: 24 h; dosed: Perfluorooctane Sulfonate; 2 mg/kg; oral; Female; Harlan Sprague Dawley
Rat [20] = assay: concentration in kidney after dosing; settings: 24 h; dosed: Perfluorooctane Sulfonate; 20 mg/kg; oral; Female; F344
Rat [21] = assay: concentration in plasma after dosing; settings: 6 h; dosed: Perfluorooctane Sulfonate; 2 mg/kg; oral; Female; Harlan Sprague Dawley
Rat [22] = assay: concentration in kidney after dosing; settings: 6 h; dosed: Perfluorooctane Sulfonate; 20 mg/kg; oral; Female; F344
Rat [23] = assay: concentration in kidney after dosing; settings: 3360 h; dosed: Perfluorooctane Sulfonate; 20 mg/kg; oral; Male; Harlan Sprague Dawley
Rat [24] = assay: concentration in kidney after dosing; settings: 864 h; dosed: Perfluorooctane Sulfonate; 20 mg/kg; oral; Female; F344
Rat [25] = assay: concentration in plasma after dosing; settings: dosed: Perfluorooctane Sulfonate, 2 mg/kg, iv, Male, F344
Rat [26] = assay: concentration in liver after dosing; settings: 0.5 h; dosed: Perfluorohexanoic Acid; 80 mg/kg; oral; Male; Harlan Sprague Dawley
Rat [27] = assay: concentration in plasma after dosing; settings: dosed: Perfluorohexanoic Acid, 40 mg/kg, oral, Male, Harlan Sprague Dawley
Rat [28] = assay: concentration in plasma after dosing; settings: 1 h; dosed: Perfluorohexanoic Acid; 80 mg/kg; oral; Male; Harlan Sprague Dawley
Rat [29] = assay: concentration in brain after dosing; settings: 1 h; dosed: Fluorotelomer alcohol 8+2; 24 mg/kg; oral; Male; Harlan Sprague Dawley
Rat [30] = assay: concentration in liver after dosing; settings: 6 h; dosed: Fluorotelomer alcohol 8+2; 80 mg/kg; oral; Female; Harlan Sprague Dawley
Rat [31] = assay: concentration in brain after dosing; settings: 3 h; dosed: Fluorotelomer alcohol 8+2; 24 mg/kg; oral; Male; Harlan Sprague Dawley
Rat [32] = assay: concentration in liver after dosing; settings: 3 h; dosed: Fluorotelomer alcohol 8+2; 80 mg/kg; oral; Female; Harlan Sprague Dawley
Rat [33] = assay: concentration in plasma after dosing; settings: dosed: 678-39-7, 40 mg/kg, iv, Male, F344
Rat [34] = assay: concentration in plasma after dosing; settings: 192 h; dosed: Fluorotelomer alcohol 8+2; 24 mg/kg; oral; Male; Harlan Sprague Dawley
Rat [35] = assay: concentration in plasma after dosing; settings: 3 h; dosed: 678-39-7; 12 mg/kg; iv; Male; F344

Cc1ccc(C)c(OCCCC(C)(C)C(=O)O)c1 [Gemfibrozil]
Settings | concentration in plasma [ng/mL]
Rat [1] | 238
Rat [2] | 234
Rat [3] | 4380
Rat [4] | 285
Rat [5] | 1930
Rat [6] | 35700

CC1CCCO1 (centres undefined) [2-Methyltetrahydrofuran]
Settings | concentration in brain [ng/mL] | concentration in plasma [ng/mL]
Rat [7] | 24100 | –
Rat [8] | 7300 | –
Rat [9] | – | 13900
Rat [10] | – | 22000

ClC=C(Cl)Cl [trichloroethylene]
human
Settings | concentration in blood [nM]
0 h | 13000
0.17 h | 4900
0.5 h | 3280
1 h | 2200
1.5 h | 1680
2 h | 1340
3 h | 1070
4 h | 865
6 h | 583
8 h | 392
10 h | 259

O=S(=O)([O-])C(F)(F)C(F)(F)C(F)(F)C(F)(F)C(F)(F)C(F)(F)C(F)(F)C(F)(F)F [Perfluorooctane Sulfonate]
Settings | concentration in brain [ng/g] | concentration in kidney [ng/g] | concentration in liver [ng/g] | concentration in plasma [ng/mL]
Rat [11] | – | – | 25400 | –
Rat [12] | 4440 | – | – | –
Rat [13] | – | – | 1350 | –
Rat [14] | – | – | 8950 | –
Rat [15] | 2330 | – | – | –
Rat [16] | – | – | 98700 | –
Rat [17] | – | – | 15700 | –
Rat [18] | – | – | 160000 | –
Rat [19] | – | – | – | 5040
Rat [20] | – | 127000 | – | –
Rat [21] | – | – | – | 4920
Rat [22] | – | 133000 | – | –
Rat [23] | – | 10400 | – | –
Rat [24] | – | 35600 | – | –

Rat [25]
Settings | concentration in plasma [ng/mL]
12 h | 4020
1200 h | 875

O=C(O)C(F)(F)C(F)(F)C(F)(F)C(F)(F)C(F)(F)F [Perfluorohexanoic Acid]
Settings | concentration in liver [ng/g] | concentration in plasma [ng/mL]
Rat [26] | 67900 | –
Rat [28] | – | 146000

Rat [27]
Settings | concentration in plasma [ng/mL]
3 h | 56400
5 min | 32900

O=C(O)CCC(F)(F)C(F)(F)C(F)(F)C(F)(F)C(F)(F)C(F)(F)C(F)(F)F [Fluorotelomer acid 7+3]
Settings | concentration in brain [ng/g] | concentration in liver [ng/g] | concentration in plasma [ng/mL]
Rat [29] | 128 | – | –
Rat [30] | – | 7770 | –
Rat [31] | 463 | – | –
Rat [32] | – | 10700 | –
Rat [34] | – | – | 40.8
Rat [35] | – | – | 735

Rat [33]
Settings | concentration in plasma [ng/mL]
0.25 h | 84.2
6 h | 820
